Measured values reported in ChEMBL document CHEMBL1148742, “Structure-activity relationship of 2-oxoamide inhibition of group IVA cytosolic phospholipase A2 and group V secreted phospholipase A2” (2007).

How the values were obtained:
Homo sapiens [1] = species on record: Homo sapiens; experiment: Inhibition of GV sPLA2 at 0.091 mole fraction
How it was run: (§1)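 Recombinant human GV sPLA2, expressed in E. coli as inclusion bodies, sulfonated, refolded and purified (>90%). Enzyme (40 ng) in 50 mM Tris-HCl pH 8.0, 5 mM CaCl2, with mixed micelles of 100 µM 1-palmitoyl-2-[14C]palmitoyl PC and 400 µM Triton X-100, in 1% DMSO. Incubated 10-60 min at 40 °C; released [14C]-palmitic acid measured by modified Dole extraction. Inhibitor dose expressed as mole fraction.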

Homo sapiens [2] = species on record: Homo sapiens; experiment: Inhibition of human GIVA cPLA2
How it was run: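 Pure native human GIVA cPLA2 (10 ng) in 100 mM HEPES pH 7.5, 80 µM CaCl2, 0.1 mg/mL fatty acid-free BSA, 2 mM DTT. Substrate was mixed micelles of 97 µM 1-palmitoyl-2-[14C]arachidonoyl PC, 3 µM PIP2 and 400 µM Triton X-100, in 1% DMSO. Incubated 10-60 min at 40 °C; [14C]-AA release measured by modified Dole assay and compared with DMSO-only control. XI(50) expressed as mole fraction of inhibitor over inhibitor plus substrate plus detergent.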

Rattus norvegicus [3] = experiment: Antiinflammatory activity against carrageenan-induced paw edema in rat; assay type: functional
How it was run: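 Compound given ip at the same time as intradermal carrageenan into the rat paw; rats were euthanized after 3.5 h. Edema was taken as injected minus uninjected paw weight and expressed as percent inhibition versus controls. Four doses were used, each on two groups of five animals, averaged over two experiments. ED50 was derived from the four doses; Student's t-test was used.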

Rattus norvegicus [4] = experiment: Analgesic activity in rat assessed as decrease in writhes at 0.00005 mmol/kg, ip; assay type: functional; set-up: scale not given: the % may be the effect or the level left
How it was run: (§2)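 Rat writhing test: compound given ip 30 min before ip acetic acid. Each animal's total writhes were compared with a vehicle-treated control group, and analgesic activity was expressed as percent decrease in writhes.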

Homo sapiens [5] = species on record: Homo sapiens; experiment: Inhibition of GV sPLA2 at 0.040 mole fraction; how it was run: as §1
Rattus norvegicus [6] = experiment: Analgesic activity in rat assessed as decrease in writhes at 0.0165 mmol/kg, ip; assay type: functional; set-up: scale not given: the % may be the effect or the level left; how it was run: as §2
Rattus norvegicus [7] = experiment: Analgesic activity in rat assessed as decrease in writhes at 0.0001 mmol/kg, ip; assay type: functional; set-up: scale not given: the % may be the effect or the level left; how it was run: as §2
Homo sapiens [8] = species on record: Homo sapiens; experiment: Inhibition of GV sPLA2 at 0.048 mole fraction; how it was run: as §1
Homo sapiens [9] = species on record: Homo sapiens; experiment: Inhibition of GV sPLA2 at 0.01 mole fraction; how it was run: as §1
Homo sapiens [10] = species on record: Homo sapiens; experiment: Inhibition of GV sPLA2 at 0.02 mole fraction; how it was run: as §1
Rattus norvegicus [11] = experiment: Analgesic activity in rat assessed as decrease in writhes at 0.01 mmol/kg, ip; assay type: functional; set-up: scale not given: the % may be the effect or the level left; how it was run: as §2
Rattus norvegicus [12] = experiment: Analgesic activity in rat assessed as decrease in writhes at 0.008 mmol/kg, ip; assay type: functional; set-up: scale not given: the % may be the effect or the level left; how it was run: as §2

Structure (SMILES)	inhibition (Homo sapiens [1])	XI50 (Homo sapiens [2])	also measured
CCCCCCCCCCC(=O)C(=O)N[C@@H](CCCC)C(=O)O	60%	–	–
O=C(O)CCCNC(=O)C(=O)CCCc1ccccc1	34%	–	–
CCCCCCCCCCC(=O)C(=O)N[C@@H](CCCC)CCC(=O)O	–	0.009	–
CCCCCCCCCCCCCCC(=O)C(=O)N[C@@H](CCCC)CCCC(=O)O	–	0.005	ED50 (Rattus norvegicus [3]): 0.05 µmol/kg; Activity (Rattus norvegicus [4]): 71%
CCCCCCCCCCCCCCCCNC(=O)C(=O)CC	30%	–	–
CCCCCCCC/C=C\CCCCCCCC(=O)C(=O)NCCCC(=O)OC	–	0.012	inhibition (Homo sapiens [5]): 24%
COC(=O)CCCNC(=O)C(=O)CCCc1ccccc1	48%	–	–
CCCCCCCCCCC(=O)C(=O)N[C@@H](CCC(=O)OC)COC(=O)NCCCCCCCC	–	0.02	–
CCCCCCCCCCCCCCC(=O)C(=O)N[C@@H](CCC(=O)O)C(=O)NCCCCCCCCCC	33%	0.025	ED50 (Rattus norvegicus [3]): 16.5 µmol/kg; Activity (Rattus norvegicus [6]): 11%
COC(=O)CCCNC(=O)C(=O)CCCCc1ccccc1	31%	–	–
CCCCCCCC/C=C\CCCCCCCC(=O)C(=O)NCCCC(=O)O	–	0.011	ED50 (Rattus norvegicus [3]): 0.1 µmol/kg; Activity (Rattus norvegicus [7]): 53%
CCCCCCCCCCC(=O)C(=O)N[C@@H](CCC(=O)O)C(=O)NCC	30%	–	–
CCCCCCCCCCCCCC(=O)C(=O)N[C@@H](CCCC)CCCC(=O)O	26%	0.005	–
CCCCCCCCCCC(=O)C(=O)N[C@H](CCC(=O)O)C(=O)NCC	12%	–	–
O=C(O)CCCNC(=O)C(=O)CCCCc1ccccc1	27%	–	–
CCCCCCCCCCCCCCC(=O)C(=O)NCCCC(=O)O	–	0.017	–
NC(=O)C(=O)CCCCc1ccccc1	45%	–	–
CCCCCCC(=O)C(=O)NCCCC(=O)O	–	–	inhibition (Homo sapiens [8]): 27%
CCCCCCCCCCC(=O)C(=O)N[C@@H](CCC(=O)O)C(=O)O	15%	–	–
CCCCCCCCCCCCCC(=O)C(=O)N[C@@H](CCCC)CCC(=O)O	30%	0.01	–
CCCCCCCC/C=C\CCCCCCCCNC(=O)C(=O)CCCCCC	–	–	inhibition (Homo sapiens [9]): 22%
CCCCCCCCCCCCCC(=O)C(=O)N[C@@H](CCCC)CCCCC(=O)O	22%	0.013	–
CCCCCCC(=O)C(=O)N[C@H](CCC(=O)O)Cc1ccccc1	14%	–	–
CCCCCCCCCCCCCCC(=O)C(=O)NCCCC(=O)OC	22%	–	–
CCCCCCCCCCCCCCC(=O)C(=O)N[C@@H](CCCC)COC(=O)NCCCCCCCC	20%	–	–
CCCCCCCCCCCCCC(=O)C(=O)N[C@@H](CCCC)CC(=O)O	–	0.027	–
CCCCCCCCCCC(=O)C(=O)N[C@@H](CCC(=O)O)COC(=O)NCCCCCCCC	60%	–	–
CCCCCCCC/C=C\CCCCCCCCNC(=O)C(=O)CCCCCCCCCCCCCC	–	–	inhibition (Homo sapiens [10]): 37%
CCCCCCCCCCC(=O)C(=O)N[C@@H](CCCC)CCCCC(=O)O	22%	0.025	ED50 (Rattus norvegicus [3]): 10 µmol/kg; Activity (Rattus norvegicus [11]): 33%
CCCCCCCCCCCCCCC(=O)C(=O)N[C@@H](CCCC)CCC(=O)O	–	0.008	ED50 (Rattus norvegicus [3]): 8 µmol/kg; Activity (Rattus norvegicus [12]): 65%
